Legend:
[1] = system: PC-3; test: Growth inhibition of human PC3 cells assessed as cell growth at 10^-5 M after 48 hrs by sulforhodamine B assay relative to control; format: functional; conditions: PC-3, 48 h, read-out: Activity
Outline: (§1)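 NCI-60 single-dose screen at 10^-5 M. Cells grown in RPMI 1640 with 5% FBS and 2 mM L-glutamine, plated at 5,000–40,000 cells/well according to doubling time, and preincubated 24 h at 37°C, 5% CO2. Compound dissolved in DMSO and added. Exposure 48 h. Adherent cells fixed with cold TCA (10% final), suspension cells with 16% final TCA. Read-out is 0.4% SRB staining, dye solubilised in 10 mM Tris, absorbance at 515 nm. Percent growth is calculated against the time-zero plate and untreated control.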

[2] = target: Epidermal growth factor receptor (Homo sapiens, UniProt P00533); test: Inhibition of human EGFR
[3] = system: HOP-62; test: Growth inhibition of human HOP62 cells assessed as cell growth at 10^-5 M after 48 hrs by sulforhodamine B assay relative to control; format: functional; conditions: HOP-62, 48 h, read-out: Activity; outline: as §1
[4] = system: OVCAR-5; test: Growth inhibition of human OVCAR5 cells assessed as cell growth at 10^-5 M after 48 hrs by sulforhodamine B assay relative to control; format: functional; conditions: OVCAR-5, 48 h, read-out: Activity; outline: as §1
[5] = system: BT-549; test: Growth inhibition of human BT549 cells assessed as cell growth at 10^-5 M after 48 hrs by sulforhodamine B assay relative to control; format: functional; conditions: BT-549, 48 h, read-out: Activity; outline: as §1
[6] = system: UACC-257; test: Growth inhibition of human UACC257 cells assessed as cell growth at 10^-5 M after 48 hrs by sulforhodamine B assay relative to control; format: functional; conditions: UACC-257, 48 h, read-out: Activity
Outline: (§2)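 NCI-60 single-dose screen, 10^-5 M final. Cells grown in RPMI 1640 with 5% FBS and 2 mM L-glutamine, seeded at 5,000–40,000 cells/well by doubling time. Preincubated 24 h at 37°C, 5% CO2. Compound in DMSO, diluted in medium with gentamicin, then 48 h exposure. Fixed with cold TCA, SRB stained, A515 read. Percent growth vs untreated control, time-zero plate corrected.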

[7] = system: SK-OV-3; test: Growth inhibition of human SKOV3 cells assessed as cell growth at 10^-5 M after 48 hrs by sulforhodamine B assay relative to control; format: functional; conditions: SK-OV-3, 48 h, read-out: Activity; outline: as §1
[8] = system: SR; test: Growth inhibition of human SR cells assessed as cell growth at 10^-5 M after 48 hrs by sulforhodamine B assay relative to control; format: functional; conditions: read-out: Activity; outline: as §2
[9] = system: HCT-15; test: Growth inhibition of human HCT15 cells assessed as cell growth at 10^-5 M after 48 hrs by sulforhodamine B assay relative to control; format: functional; conditions: HCT-15, 48 h, read-out: Activity; outline: as §1
[10] = system: A498; test: Growth inhibition of human A498 cells assessed as cell growth at 10^-5 M after 48 hrs by sulforhodamine B assay relative to control; format: functional; conditions: A498, 48 h, read-out: Activity; outline: as §1
[11] = system: SK-MEL-2; test: Growth inhibition of human SK-MEL-2 cells assessed as cell growth at 10^-5 M after 48 hrs by sulforhodamine B assay relative to control; format: functional; conditions: SK-MEL-2, 48 h, read-out: Activity; outline: as §1
[12] = system: Malme-3M; test: Growth inhibition of human MALME-3M cells assessed as cell growth at 10^-5 M after 48 hrs by sulforhodamine B assay relative to control; format: functional; conditions: read-out: Activity; outline: as §1
[13] = target: Thymidylate synthase (Homo sapiens, UniProt P04818); test: Inhibition of human thymidylate synthase
[14] = system: TK-10; test: Growth inhibition of human TK10 cells assessed as cell growth at 10^-5 M after 48 hrs by sulforhodamine B assay relative to control; format: functional; conditions: TK-10, 48 h, read-out: Activity; outline: as §2
[15] = target: T1, Cathepsin K (Homo sapiens, UniProt P43235); test: Inhibition of human cathepsin K
T1 sequence (P43235 whole entry): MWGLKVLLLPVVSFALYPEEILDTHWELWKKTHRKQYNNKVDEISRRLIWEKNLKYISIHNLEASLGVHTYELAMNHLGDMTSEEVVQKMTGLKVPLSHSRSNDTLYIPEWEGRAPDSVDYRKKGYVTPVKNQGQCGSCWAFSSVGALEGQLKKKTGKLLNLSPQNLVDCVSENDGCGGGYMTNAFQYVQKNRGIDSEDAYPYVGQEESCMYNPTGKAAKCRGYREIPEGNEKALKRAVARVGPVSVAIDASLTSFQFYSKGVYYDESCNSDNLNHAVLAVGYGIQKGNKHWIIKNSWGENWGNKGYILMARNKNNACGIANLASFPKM

[16] = system: NCI-H460; test: Growth inhibition of human NCI-H460 cells assessed as cell growth at 10^-5 M after 48 hrs by sulforhodamine B assay relative to control; format: functional; conditions: NCI-H460, 48 h, read-out: Activity; outline: as §1
[17] = system: SK-MEL-5; test: Growth inhibition of human SK-MEL-5 cells assessed as cell growth at 10^-5 M after 48 hrs by sulforhodamine B assay relative to control; format: functional; conditions: SK-MEL-5, 48 h, read-out: Activity; outline: as §1
[18] = system: SW-620; test: Growth inhibition of human SW620 cells assessed as cell growth at 10^-5 M after 48 hrs by sulforhodamine B assay relative to control; format: functional; conditions: SW-620, 48 h, read-out: Activity; outline: as §2
[19] = system: MCF7; test: Growth inhibition of human MCF7 cells assessed as cell growth at 10^-5 M after 48 hrs by sulforhodamine B assay relative to control; format: functional; conditions: MCF7, 48 h, read-out: Activity; outline: as §1
[20] = system: SNB-75; test: Growth inhibition of human SNB75 cells assessed as cell growth at 10^-5 M after 48 hrs by sulforhodamine B assay relative to control; format: functional; conditions: SNB-75, 48 h, read-out: Activity; outline: as §1
[21] = system: RXF 393; test: Growth inhibition of human RXF393 cells assessed as cell growth at 10^-5 M after 48 hrs by sulforhodamine B assay relative to control; format: functional; conditions: RXF 393, 48 h, read-out: Activity; outline: as §1
[22] = system: M14; test: Growth inhibition of human M14 cells assessed as cell growth at 10^-5 M after 48 hrs by sulforhodamine B assay relative to control; format: functional; conditions: M14, 48 h, read-out: Activity; outline: as §1
[23] = system: HT-29; test: Growth inhibition of human HT-29 cells assessed as cell growth at 10^-5 M after 48 hrs by sulforhodamine B assay relative to control; format: functional; conditions: HT-29, 48 h, read-out: Activity; outline: as §1
[24] = system: SN12C; test: Growth inhibition of human SN12C cells assessed as cell growth at 10^-5 M after 48 hrs by sulforhodamine B assay relative to control; format: functional; conditions: read-out: Activity; outline: as §1
[25] = system: SNB-19; test: Growth inhibition of human SNB19 cells assessed as cell growth at 10^-5 M after 48 hrs by sulforhodamine B assay relative to control; format: functional; conditions: SNB-19, 48 h, read-out: Activity; outline: as §1
[26] = system: T47D; test: Growth inhibition of human T47D cells assessed as cell growth at 10^-5 M after 48 hrs by sulforhodamine B assay relative to control; format: functional; conditions: read-out: Activity; outline: as §2
[27] = system: SK-MEL-28; test: Growth inhibition of human SK-MEL-28 cells assessed as cell growth at 10^-5 M after 48 hrs by sulforhodamine B assay relative to control; format: functional; conditions: SK-MEL-28, 48 h, read-out: Activity; outline: as §1

Thymidylate synthase, sequence (P04818 whole entry): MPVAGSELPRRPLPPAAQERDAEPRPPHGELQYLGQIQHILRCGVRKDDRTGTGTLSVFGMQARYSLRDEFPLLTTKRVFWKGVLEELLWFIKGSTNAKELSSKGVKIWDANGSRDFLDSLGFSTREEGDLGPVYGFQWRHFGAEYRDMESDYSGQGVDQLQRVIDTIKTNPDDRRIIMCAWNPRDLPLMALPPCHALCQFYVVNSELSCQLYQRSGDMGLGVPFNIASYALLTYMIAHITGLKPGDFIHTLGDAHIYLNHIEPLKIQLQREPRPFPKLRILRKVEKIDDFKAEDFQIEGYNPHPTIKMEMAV
Epidermal growth factor receptor, sequence (P00533 whole entry): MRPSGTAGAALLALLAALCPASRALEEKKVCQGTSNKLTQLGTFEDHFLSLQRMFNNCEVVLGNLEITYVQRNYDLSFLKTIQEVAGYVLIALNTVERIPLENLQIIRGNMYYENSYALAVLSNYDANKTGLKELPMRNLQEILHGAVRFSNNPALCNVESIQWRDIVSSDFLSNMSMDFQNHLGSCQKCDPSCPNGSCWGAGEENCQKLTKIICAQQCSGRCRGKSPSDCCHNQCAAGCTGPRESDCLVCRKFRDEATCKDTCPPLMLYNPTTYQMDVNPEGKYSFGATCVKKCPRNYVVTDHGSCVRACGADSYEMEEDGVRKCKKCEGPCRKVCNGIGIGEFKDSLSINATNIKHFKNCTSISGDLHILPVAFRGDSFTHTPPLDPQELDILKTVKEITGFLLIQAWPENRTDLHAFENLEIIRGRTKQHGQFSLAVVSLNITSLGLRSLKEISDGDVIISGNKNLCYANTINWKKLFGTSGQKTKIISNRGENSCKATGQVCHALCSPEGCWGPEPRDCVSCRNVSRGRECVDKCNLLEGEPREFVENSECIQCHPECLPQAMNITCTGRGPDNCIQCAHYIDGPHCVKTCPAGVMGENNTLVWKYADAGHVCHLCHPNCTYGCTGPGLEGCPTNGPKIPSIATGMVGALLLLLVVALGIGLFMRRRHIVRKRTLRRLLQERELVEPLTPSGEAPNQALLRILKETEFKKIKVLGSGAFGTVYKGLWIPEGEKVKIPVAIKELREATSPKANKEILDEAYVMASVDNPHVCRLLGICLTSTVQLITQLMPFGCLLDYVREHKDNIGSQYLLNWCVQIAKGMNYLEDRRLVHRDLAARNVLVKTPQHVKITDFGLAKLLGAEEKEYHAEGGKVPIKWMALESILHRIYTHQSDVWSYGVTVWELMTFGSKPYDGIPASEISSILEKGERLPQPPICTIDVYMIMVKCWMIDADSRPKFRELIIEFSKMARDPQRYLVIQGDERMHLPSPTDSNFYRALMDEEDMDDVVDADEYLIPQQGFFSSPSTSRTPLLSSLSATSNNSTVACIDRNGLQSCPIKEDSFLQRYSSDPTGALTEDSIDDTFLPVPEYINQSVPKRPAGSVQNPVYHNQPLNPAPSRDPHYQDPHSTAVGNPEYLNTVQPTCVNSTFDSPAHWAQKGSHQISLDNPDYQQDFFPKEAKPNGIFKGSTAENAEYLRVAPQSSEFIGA

| SMILES | growth at 10 µM [1] [%] | Ki [2] [µM] | growth at 10 µM [3] [%] | growth at 10 µM [4] [%] | growth at 10 µM [5] [%] | growth at 10 µM [6] [%] | growth at 10 µM [7] [%] | growth at 10 µM [8] [%] | growth at 10 µM [9] [%] | growth at 10 µM [10] [%] | growth at 10 µM [11] [%] | growth at 10 µM [12] [%] | Ki [13] [µM] | growth at 10 µM [14] [%] | Ki [15] [µM] | growth at 10 µM [16] [%] | growth at 10 µM [17] [%] | growth at 10 µM [18] [%] | growth at 10 µM [19] [%] | growth at 10 µM [20] [%] | other results |
| --- | --- | --- | --- | --- | --- | --- | --- | --- | --- | --- | --- | --- | --- | --- | --- | --- | --- | --- | --- | --- | --- |
| Cc1ccc(-c2csc(=N)n2CC(=O)N2CCN(C)CC2)cc1 | 68.4 | 27.4 | 99.5 | 116 | 115 | 102 | 111 | 86.5 | 91.6 | 80.2 | 108 | 128 | 19.3 | 129 | 8.71 | 102 | 87.2 | 98.4 | 93.2 | 73.5 | growth at 10 µM [21]: 93.1%; growth at 10 µM [22]: 105%; growth at 10 µM [23]: 110%; growth at 10 µM [24]: 93.2%; growth at 10 µM [25]: 99.8%; growth at 10 µM [26]: 81.6%; growth at 10 µM [27]: 97.5% |
| CC(=O)N1CCN(C(=O)Cn2c(-c3ccccc3)csc2=N)CC1 | 83.5 | 16.8 | 85.3 | 105 | 98 | 98.5 | 89.4 | 88.7 | 94.5 | 100 | 108 | 141 | 10.9 | 138 | 21.9 | 110 | 90.2 | 109 | 94.8 | 67.7 | growth at 10 µM [21]: 86.3%; growth at 10 µM [22]: 97%; growth at 10 µM [23]: 101%; growth at 10 µM [24]: 95.8%; growth at 10 µM [25]: 103%; growth at 10 µM [26]: 85.9%; growth at 10 µM [27]: 101% |
| CN1CCN(C(=O)Cn2c(-c3ccc(Cl)cc3)csc2=N)CC1 | 83.3 | 15.6 | 101 | 96.4 | 104 | 104 | 92.5 | 78.5 | 93.1 | 80 | 102 | 99.6 | 0.34 | 85.7 | 4.58 | 101 | 100 | 102 | 92.2 | 79.5 | growth at 10 µM [21]: 108%; growth at 10 µM [22]: 98.9%; growth at 10 µM [23]: 96%; growth at 10 µM [24]: 92.8%; growth at 10 µM [25]: 92.7%; growth at 10 µM [26]: 78.4%; growth at 10 µM [27]: 107% |
| Cc1ccc(-c2csc(=N)n2CC(=O)N2CCOCC2)cc1 | 78.9 | 22.9 | 112 | 102 | 99.3 | 103 | 114 | 96.2 | 98.1 | 95.1 | 111 | 131 | 4.06 | 126 | 51.2 | 108 | 98.2 | 114 | 97.8 | 90.6 | growth at 10 µM [21]: 94.5%; growth at 10 µM [22]: 110%; growth at 10 µM [23]: 109%; growth at 10 µM [24]: 100%; growth at 10 µM [25]: 106%; growth at 10 µM [26]: 97.4%; growth at 10 µM [27]: 108% |
| CN1CCN(C(=O)Cn2c(-c3ccccc3)csc2=N)CC1 | 82.1 | 41.6 | 88.9 | 110 | 92.6 | 106 | 89.2 | 74.1 | 87.6 | 92.6 | 118 | 89.1 | 1.14 | 140 | 6.22 | 99.1 | 88.2 | 96.1 | 81.4 | 56.5 | growth at 10 µM [21]: 97.3%; growth at 10 µM [22]: 94.2%; growth at 10 µM [23]: 83.8%; growth at 10 µM [24]: 85.2%; growth at 10 µM [25]: 93.7%; growth at 10 µM [26]: 78%; growth at 10 µM [27]: 100% |

Reference: ChEMBL document CHEMBL2434944, “Novel acetamidothiazole derivatives: synthesis and in vitro anticancer evaluation” (Eur J Med Chem, 2013)
